In PubChem BioAssay AID2465 (Broad Institute, 2010):
Among all 24,000 compounds or so, fewer than 10 were called active. Cut-off read from the data, not from the text of the source: active = caspase activation above about 5.9%; inconclusive = no clear call, values can overlap the other calls; inactive = below about 2.2%. The list is a sample of the results.

experiment: A1 inhibitors via caspase activation, primary screen, cell-based, luminescence, HTS, two replicates (AID 2465); details: MEF A1-2A-BIM cells, caspase-Glo luminescence, 3 h; stronger effect = higher value; percent of clofoctol response, DMSO zero; concentration not given here
Outline: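 System: mouse embryonic fibroblasts co-expressing A1 and BIM (A1-2A-BIM), primed for A1 dependence; amount: 2500 cells/well; doses: 50 nL pinned compound; schedule: cells settled overnight, compound exposure 3 h at 37 °C, 5% CO2; detection: Caspase-Glo 3/7 luminescence, 1 h at room temperature; read-out: Caspase-3/7 activation, seen as rise in luminescence signal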

Caspase activation, inactive:
C[C@H]1CN([C@@H](C)CO)C(=O)c2cc(N(C)C)ccc2O[C@@H]1CN(C)S(=O)(=O)c1ccc(Cl)cc1 -0.761%
C[C@H]1CCCCO[C@@H](CN(C)S(=O)(=O)c2ccc(Cl)cc2)[C@@H](C)CN([C@@H](C)CO)C(=O)c2cc(NS(=O)(=O)c3cn(C)cn3)ccc2O1 -0.712%
C[C@@H]1CN([C@H](C)CO)C(=O)c2cc(NS(=O)(=O)c3ccc(F)cc3)ccc2O[C@@H]1CN(C)S(C)(=O)=O -0.125%
COc1ccc(S(=O)(=O)N(C)C[C@@H]2OCCCC[C@@H](C)Oc3ccc(NC(=O)CCCN(C)C)cc3C(=O)N([C@@H](C)CO)C[C@@H]2C)cc1 0.265%
COc1ccc(S(=O)(=O)Nc2ccc3c(c2)C(=O)N([C@H](C)CO)C[C@@H](C)[C@H](CN(C)S(=O)(=O)c2ccc(Cl)cc2)OCCCC[C@@H](C)O3)cc1 -1.08%
C[C@@H]1CCCCO[C@@H](CN(C)Cc2ccc(C(F)(F)F)cc2)[C@H](C)CN([C@H](C)CO)C(=O)c2cc(NS(=O)(=O)c3ccc(F)cc3)ccc2O1 -0.24%
COc1ccc(NC(=O)Nc2ccc3c(c2)C(=O)N([C@H](C)CO)C[C@H](C)[C@@H](CN(C)Cc2ccccc2)OCCCC[C@H](C)O3)cc1 0.0689%
C[C@@H]1CCCCO[C@H](CN(C)C(=O)Nc2cccc3ccccc23)[C@@H](C)CN([C@@H](C)CO)C(=O)c2cc(NC(=O)Nc3ccc(F)cc3)ccc2O1 0.273%
Cc1noc(C)c1NC(=O)N(C)C[C@@H]1Oc2c(NC(=O)CCCCCC(=O)Nc3ccccc3N)cccc2C(=O)N([C@H](C)CO)C[C@@H]1C 1.76%
C[C@H](CO)N1C[C@H](C)[C@H](CN(C)Cc2ccccc2)OCCCC[C@H](C)Oc2ccc(NC(=O)Cc3ccccc3)cc2C1=O -0.193%
C[C@@H]1CN([C@@H](C)CO)C(=O)c2cccc(NC(=O)CCCCCC(=O)Nc3ccccc3N)c2O[C@H]1CN(C)C(=O)Nc1ccccc1 0.335%
Cc1noc(C)c1S(=O)(=O)N(C)C[C@H]1OCCCC[C@H](C)Oc2ccc(NC(=O)c3ccccc3)cc2C(=O)N([C@@H](C)CO)C[C@H]1C -0.984%
C[C@@H]1CN([C@H](C)CO)C(=O)c2cc(NC(=O)CCCN(C)C)ccc2O[C@H]1CN(C)S(=O)(=O)c1ccc(Cl)cc1 -1.33%
C[C@@H]1CCCCO[C@H](CN(C)C(=O)CCCN(C)C)[C@H](C)CN([C@@H](C)CO)C(=O)c2cc(NS(=O)(=O)c3ccc(Cl)cc3)ccc2O1 0.532%
COc1ccc(NC(=O)Nc2ccc3c(c2)CC(=O)N([C@@H](C)CO)C[C@@H](C)[C@H](CN(C)C(=O)NC2CCCCC2)O3)cc1 -1.36%
COc1ccc(S(=O)(=O)N(C)C[C@H]2Oc3c(NS(=O)(=O)c4ccc(F)cc4)cccc3C(=O)N([C@H](C)CO)C[C@H]2C)cc1 -0.361%
COC(=O)CCCCCCC(=O)N/N=C/c1ccc(I)cc1 0.387%
C[C@@H]1CN([C@H](C)CO)C(=O)c2cc(NC(=O)Nc3ccc(C(F)(F)F)cc3)ccc2O[C@@H](C)CCCCO[C@@H]1CN(C)Cc1ccc(C(F)(F)F)cc1 0.82%
C[C@@H]1CN([C@@H](C)CO)C(=O)c2cc(NC(=O)CCCCCC(=O)Nc3ccccc3N)ccc2O[C@@H](C)CCCCO[C@@H]1CN(C)CC1CCCCC1 0.522%
C[C@@H]1CCCCO[C@@H](CN(C)C(=O)C2CCCCC2)[C@H](C)CN([C@H](C)CO)C(=O)c2cc(NC(=O)Cc3ccccc3)ccc2O1 3.18%
C[C@@H]1CCCCO[C@@H](CN(C)S(=O)(=O)c2cccs2)[C@H](C)CN([C@H](C)CO)C(=O)c2cc(NC(=O)CCCN(C)C)ccc2O1 0.621%
Cc1ccc(S(=O)(=O)N(C)C[C@@H]2Oc3ccc(NC(=O)NC4CCCCC4)cc3C(=O)N([C@@H](C)CO)C[C@H]2C)cc1 -0.781%
C[C@H](CO)N1C[C@H](C)[C@H](CN(C)C(=O)Nc2ccccc2)Oc2c(NC(=O)Nc3ccc(C(F)(F)F)cc3)cccc2C1=O -0.159%
C[C@@H]1CCCCO[C@@H](CN(C)Cc2ccc(Cl)c(Cl)c2)[C@H](C)CN([C@@H](C)CO)C(=O)c2cc(NS(C)(=O)=O)ccc2O1 -0.491%
Cc1ccc(S(=O)(=O)Nc2ccc3c(c2)C(=O)N([C@@H](C)CO)C[C@@H](C)[C@H](CN(C)Cc2ccc4c(c2)OCO4)OCCCC[C@@H](C)O3)cc1 0.694%
C[C@H](CO)N1C[C@H](C)[C@@H](CN(C)C(=O)Nc2ccc(F)cc2)OCCCC[C@H](C)Oc2ccc(NC(=O)c3ccncc3)cc2C1=O 0.454%
CC(C)NC(=O)Nc1ccc2c(c1)C(=O)N([C@H](C)CO)C[C@@H](C)[C@@H](CN(C)Cc1ccncc1)O2 1.1%
C[C@@H]1CN([C@@H](C)CO)C(=O)c2cccc(NS(=O)(=O)c3ccccc3)c2O[C@@H]1CN(C)S(=O)(=O)c1ccc(F)cc1 0.0248%
COc1ccc(S(=O)(=O)Nc2ccc3c(c2)C(=O)N([C@@H](C)CO)C[C@@H](C)[C@H](CN(C)Cc2ccc(C(F)(F)F)cc2)OCCCC[C@@H](C)O3)cc1 -1.2%
C[C@H]1CN([C@@H](C)CO)C(=O)Cc2cc(NS(=O)(=O)c3ccccc3)ccc2O[C@@H]1CN(C)Cc1ccc(C(=O)Nc2ccccc2N)cc1 1.17%
Cc1noc(C)c1NC(=O)N(C)C[C@@H]1OCCCC[C@@H](C)Oc2ccc(NC(=O)C3CCCCC3)cc2C(=O)N([C@@H](C)CO)C[C@H]1C -0.914%
C[C@H]1CN([C@@H](C)CO)C(=O)Cc2cc(NC(=O)C3CCCCC3)ccc2O[C@H]1CN(C)C(=O)Nc1ccc(C(F)(F)F)cc1 0.751%
C[C@@H]1CCCCO[C@H](CN(C)Cc2ccc3c(c2)OCO3)[C@H](C)CN([C@@H](C)CO)C(=O)c2cc(NS(=O)(=O)c3cn(C)cn3)ccc2O1 -0.23%
